Among all 27,000 compounds or so, about 250 (0.93%) were called active.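 How the source made its calls: active means mutant luminescence inhibited past about 50% while wild type luminescence and mutant growth stay under set limits (limit read from the data); inconclusive means mutant versus wild type luminescence inhibition gap past a set limit; inactive means the rest.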 Only a selection was taken, and actives are over-represented in it overall.
Assay: mutant yeast GCN4 reporter luminescence inhibitors – S. cerevisiae, eIF2B-epsilon R284H, Beta-Glo luminescence, primary screen (AID 688)
Settings: GCN4-lacZ luminescence; growth inhibition: measured here: mutant yeast growth, toxicity, concentration not given here; inhibition: stronger effect = higher value, screened at 25 µM (by protocol)
Procedure, shortened: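 Material – yeast eIF2B-epsilon R284H mutant carrying GCN4–beta-galactosidase fusion · Medium – YPD yeast growth medium · Compound – one concentration, 25 µM, 0.25% DMSO · Times – 16 h at 30 °C exposure · Signal – Beta-Glo luminescence plus absorbance at 595 nm · Read-out – % inhibition of reporter signal and growth versus controls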
In the case of `O=C(Nc1ccc(Br)cc1)c1cccc(NC(=O)C2C3CC4OC(=O)C2C4C3)c1` (configuration not stated), the growth inhibition is reported as 3.13% and the inhibition is reported as 27.9% (inactive).
For `CCCSC1=C(C#N)C(c2ccccc2C)C(C(=O)OC)C(=O)N1` (configuration not stated), the growth inhibition was 12% and the inhibition was -22.6% (inactive).
For `COC(=O)C1=C(C)NC(=O)NC1/C=C/c1ccccc1` (configuration not stated), the growth inhibition was -4.55% and the inhibition was 22.3% (inactive).
In the case of `O=C(Cc1ccccc1)Nc1c(C(=O)N2CCCCCC2)cnn1-c1ccccc1`, the growth inhibition is reported as 8.33% and the inhibition is reported as -14.8% (inactive).
With `Nn1c(Cc2cccc3ccccc23)nnc1SCC(=O)N1CC(=O)Nc2ccccc21` the growth inhibition was 7.35% and the inhibition was 9.26% (inactive).
For `COc1ccc(OC)c(-n2nnnc2SCC(=O)Nc2cc(C)ccc2OC)c1`, the growth inhibition was -24.1% and the inhibition was 30.4% (inactive).
With `COc1ccc(-c2nnc(SCC(=O)c3ccc4c(c3)OCCO4)o2)cc1` the growth inhibition was -27.1% and the inhibition was 9.99% (inactive).
With `CCNc1nc(N)nc(Oc2ccc(OCC)nn2)n1` the growth inhibition was -12.5% and the inhibition was 31.6% (inactive).
For `Cc1cccc(NC(=O)/C(=C\c2ccco2)NC(=O)c2ccccc2)c1`, the growth inhibition was 10.8% and the inhibition was 15.4% (inactive).
For `CCn1nccc1C(=O)Nc1ccc(Cl)c(Cl)c1`, the growth inhibition was -8.33% and the inhibition was 37.2% (inactive).
In the case of `COC(=O)C1=C(C(=O)OC)C2(OC1c1ccc(Br)cc1)C(=O)c1ccccc1C2=O` (configuration not stated), the growth inhibition is reported as -26.3% and the inhibition is reported as -2.75% (inactive).
For `CC(C)COC(=O)c1ccc(NC(=O)C2C3C=CC(C3)C2C(=O)O)cc1` (configuration not stated), the growth inhibition was 20.7% and the inhibition was 15.8% (inactive).
With `C=CCNC(=O)CCCC(=O)NCC=C` the growth inhibition was -4.76% and the inhibition was -58.7% (inactive).
For `CCN(CC)CCNC(=O)CCCCCn1c(=O)[nH]c2cc(C(=O)OC)ccc2c1=O`, the growth inhibition was 3.33% and the inhibition was 12.9% (inactive).
For `COc1ccccc1NC(=O)CC(NCCN(C)C)C(=O)O` (configuration not stated), the growth inhibition was 18.9% and the inhibition was 15.2% (inactive).
With `c1ccc(-n2ncc3c2ncn2c(C4CCCCC4)nnc32)cc1` the inhibition was 16.1% (inactive).
For `CC(C)(C)c1ccc(C(=O)NCC(=O)OCN2C(=O)c3ccccc3C2=O)cc1`, the growth inhibition was -3.45% and the inhibition was 13.3% (inactive).
For `COc1ccc(Nc2nc(=O)[nH]nc2C)cc1`, the growth inhibition was 20.6% and the inhibition was 25.8% (inactive).
In the case of `COc1ccc(CNC(=O)CCn2cccc2)cc1`, the growth inhibition is reported as 33.3% and the inhibition is reported as 18.8% (inactive).
In the case of `C=CCSC1=C(C#N)C(c2cc(Br)c(O)c(OC)c2)CC(=O)N1` (configuration not stated), the growth inhibition is reported as -19.1% and the inhibition is reported as 17.8% (inactive).
In the case of `C/C=C/C(=O)Nc1nnc(C(C)C)s1`, the inhibition is reported as 1.35% (inactive).
For `Cc1cc(C)n(-c2c(F)c(F)c(COC(=O)c3ccccc3)c(F)c2F)n1`, the growth inhibition was 23% and the inhibition was 20.8% (inactive).
For `COc1ccc(-n2c(SCC(=O)Nc3ccc4c(c3)OCO4)nnc2C(C)N2CCCCC2)cc1` (configuration not stated), the growth inhibition was -17.2% and the inhibition was 32% (inactive).
For `O=C(CSc1nnnn1-c1ccccc1)NCc1ccco1`, the inhibition was -70.2% (inactive).
In the case of `COc1ccc(OC)c(NC(=O)CN2CCN(C(=O)c3ccco3)CC2)c1`, the growth inhibition is reported as 18.5% and the inhibition is reported as 17.4% (inactive).
For `CC(=O)NC(C)(C)C1CC=C(C)/C(=N\O)C1` (configuration not stated), the growth inhibition was -23.8% and the inhibition was -13.5% (inactive).
With `CCCCOC(=O)Cn1c(=N)n(CCN(CC)CC)c2ccccc21` the growth inhibition was 19.4% and the inhibition was 17.1% (inactive).
With `N#CCSc1nc2c(c(=O)n1Cc1ccccc1)C1(CCCC1)Cc1ccccc1-2` the inhibition was 9.23% (inactive).
For `O=C(NCc1ccccn1)c1cc(-c2ccccc2Cl)on1`, the growth inhibition was 9.09% and the inhibition was 8.32% (inactive).
In the case of `CC1(C)CC(=O)C=C(N2CCCC2)C1`, the inhibition is reported as 30.3% (inactive).
In the case of `O=C(NC(C(=O)NCCN1CCOCC1)C12CC3CC(CC(C3)C1)C2)C1CCCCC1` (configuration not stated), the growth inhibition is reported as 28.1% and the inhibition is reported as 15.3% (inactive).
With `O=C1c2ccncc2C(=O)N1C1CCCCC1` the growth inhibition was 8.93% and the inhibition was 68.7% (active).
For `CCOn1c(SC(C)C)nc2ccccc2c1=O`, the inhibition was 10.3% (inactive).
In the case of `COc1ccc(Cl)cc1C(=O)Nc1ccc(N(C)C(C)=O)cc1`, the growth inhibition is reported as 27.8% and the inhibition is reported as 21.8% (inactive).
In the case of `Cc1cccc(C)c1NC(=O)CCCSc1nnc(-c2ccco2)n1-c1ccccc1`, the growth inhibition is reported as 11.5% and the inhibition is reported as -14.1% (inactive).
In the case of `Cc1ccc(N2C(=O)CC(Sc3ncn[nH]3)C2=O)cc1` (configuration not stated), the growth inhibition is reported as 23.8% and the inhibition is reported as -7.91% (inactive).
With `c1csc(-c2nc(-c3ccncc3)no2)c1` the growth inhibition was 6.45% and the inhibition was 2.34% (inactive).
With `Cc1cccc(N2C(=O)c3cccnc3C2=O)c1` the growth inhibition was -42.9% and the inhibition was 27.9% (inactive).
For `CCC(C(=O)NC1CCCC1)N(C(=O)c1snc(C(N)=O)c1N)c1ccc2c(c1)OCCO2` (configuration not stated), the growth inhibition was -13.6% and the inhibition was 52.4% (active).
With `OCCN1CCOCCOCCN(CCO)CCN(CCO)CC1` the growth inhibition was -9.52% and the inhibition was 13.5% (inactive).
In the case of `O=C(O)c1cc(S(=O)(=O)N2CCCCCC2)c(Cl)cc1Cl`, the inhibition is reported as 8.58% (inactive).
For `COc1ccccc1-n1nnnc1S(=O)(=O)Cc1ccc(Cl)cc1`, the growth inhibition was -20.6% and the inhibition was 24.8% (inactive).
For `CCOC(=O)c1[nH]c2ccc(OC)cc2c1NC(=O)N1CCOCC1`, the inhibition was -48.6% (inactive).
For `CCCC(=O)N(CCc1ccccc1)Cc1nc2ccccc2c(=O)[nH]1`, the growth inhibition was 19% and the inhibition was -3.55% (inactive).
For `CCC(C)NC(=O)CCCc1ccccc1` (configuration not stated), the growth inhibition was -2.38% and the inhibition was 7.79% (inactive).

— PubChem BioAssay AID688 (PCMD, 2007)
